Data on one molecule can be found in paper PMC6542785 (Acta Pharmaceutica Sinica. B, 2018).

Assay type in all cases: cell-based, human
The subject of data set [1] is mitochondria of HeLa cells. Nature of the data set: Mitochondria targeting, quantification in isolated mitochondria. To be noted: 10 μg/mL Dox equivalent, flow cytometry, n=3. The method in brief: (§1)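 HeLa cells (DMEM) or MCF-7 cells (RPMI-1640), both with 10% FBS, grown at 37 °C, 5% CO2 and treated in 12-well plates with test compound (10 μg/mL Dox equivalent). Collected into mitochondria extraction reagent on ice for 10 min, then homogenised. Spun at 600×g for 10 min; supernatant spun at 11,000×g for 10 min. Pelleted mitochondria analysed for Dox by flow cytometry.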

Data set [2] has as its system mitochondria of MCF-7 cells. Described as above. To be noted: 10 μg/mL Dox equivalent, flow cytometry, n=3. The gist of the method: as §1
The subject of data set [3] is MCF-7/ADR cells. Briefly: Dox efflux assay. The method in brief: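 MCF-7/ADR and MCF-7 cells, in RPMI-1640 with 10% FBS and penicillin/streptomycin (1 μg/mL doxorubicin added to maintain the ADR line), loaded with test compound (10 µg/mL Dox equivalent) for 4 h. Washed, then chased in fresh drug-free medium for 2 or 4 h at 37 °C. Collected and PBS-washed; retained Dox read by flow cytometry. Efflux ratio from retained versus initial uptake; mean ± SD, n=3.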

Turning to `COc1cccc2c1C(=O)c1c(O)c3c(c(O)c1C2=O)C[C@@](O)(C(=O)CO)C[C@@H]3O[C@H]1C[C@H](N)[C@H](O)[C@H](C)O1` [Dox, doxorubicin], the mitochondria distribution in data set [1] and in data set [2] was under 5% throughout. Also, the “Dox efflux rate in MCF-7/ADR, fold higher than in MCF-7 cells” value in data set [3] (2 h in drug-free medium after 4 h loading) is given as 1.74 fold; in data set [3] (4 h in drug-free medium after 4 h loading), 2.08 fold.
